Assay [1] has as its target Bcl-2-like protein 1 (Homo sapiens, UniProt Q07817). Kind of assay: Displacement of FITC-BIM from recombinant human Bcl-XL expressed in Escherichia coli after 30 mins by fluorescence polarization assay. In a few lines: (§1)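 Fluorescence polarization competition: serial compound dilutions in 20 mM Hepes-KOH pH 7.4, 150 mM NaCl with 50 nM FITC-BIM; after 5 min, E. coli-expressed recombinant protein added at 1 µM; polarization read after 30 min incubation. Triplicates; Ki from nonlinear regression of competitive binding curves.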

Assay [2] relates to MEF. Nature of the assay: Induction of apoptosis in MEF assessed as appearance of fragmented nuclei and cell membrane blebbing at 15 uM after 24 hrs by DAPI staining. The class given is functional, cell-based. The note with it: Mus musculus. In a few lines: (§2)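 MEF wild-type or knockout clones (Bcl2, Bad, Bid, Bak, Bax, Bax/Bak) treated 24 h with compound (15 µM for single-concentration data) or 0.1% DMSO vehicle; apoptosis scored by fragmented nuclei and membrane blebbing. EC50 values are means of three experiments with s.d.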

The target of assay [3] is Apoptosis regulator Bcl-2 (Homo sapiens, UniProt P10415). Kind of assay: Displacement of FITC-BIM from recombinant human Bcl-2 expressed in Escherichia coli after 30 mins by fluorescence polarization assay. In a few lines: as §1
Assay [4] has as its system MEF. Kind of assay: Induction of apoptosis in Bax/Bak-deficient MEF assessed as appearance of fragmented nuclei and cell membrane blebbing at 15 uM after 24 hrs by DAPI staining. The note with it: Mus musculus. The class given is functional, cell-based. In a few lines: as §2
The test system of assay [5] is Lewis lung carcinoma cell line. Nature of the assay: Antitumor activity against mouse LLC cells allografted in BD2F mouse assessed as tumor growth inhibition at 1.25 mg/kg, ip administered every other day for 5 treatments relative to control. In kind it is functional. The note with it: route intraperitoneal, read-out: TGI.
For assay [6], the system named is MEF. Kind of assay: Induction of apoptosis in Bak-deficient MEF assessed as appearance of fragmented nuclei and cell membrane blebbing after 24 hrs by DAPI staining. The class given is functional, cell-based. The note with it: Mus musculus. In a few lines:
as §2

Assay [7] relates to MEF. Kind of assay: Induction of apoptosis in Bid-deficient MEF assessed as appearance of fragmented nuclei and cell membrane blebbing after 24 hrs by DAPI staining. The class given is functional, cell-based. The note with it: Mus musculus. In a few lines: as §2
The subject of assay [8] is MEF. Kind of assay: Induction of apoptosis in Bax/Bak-deficient MEF assessed as appearance of fragmented nuclei and cell membrane blebbing after 24 hrs by DAPI staining. The note with it: Mus musculus. In kind it is functional, cell-based. In a few lines:
as §2

Assay [9] concerns MEF. Nature of the assay: Induction of apoptosis in Bax-deficient MEF assessed as appearance of fragmented nuclei and cell membrane blebbing after 24 hrs by DAPI staining. In kind it is functional, cell-based. Particulars: Mus musculus. In a few lines: as §2
Assay [10] concerns MEF. Nature of the assay: Induction of apoptosis in Bcl2-deficient MEF assessed as appearance of fragmented nuclei and cell membrane blebbing after 24 hrs by DAPI staining. The class given is functional, cell-based. The note with it: Mus musculus. In a few lines:
as §2

For assay [11], the system named is MEF. Nature of the assay: Induction of apoptosis in wild-type MEF assessed as appearance of fragmented nuclei and cell membrane blebbing after 24 hrs by DAPI staining. The class given is functional, cell-based. The note with it: Mus musculus. In a few lines:
as §2

The subject of assay [12] is MEF. Nature of the assay: Induction of apoptosis in Bad-deficient MEF assessed as appearance of fragmented nuclei and cell membrane blebbing after 24 hrs by DAPI staining. In kind it is functional, cell-based. The note with it: Mus musculus. In a few lines: as §2
Assay [13] relates to MEF. Kind of assay: Induction of apoptosis in Bcl2-deficient MEF assessed as appearance of fragmented nuclei and cell membrane blebbing at 15 uM after 24 hrs by DAPI staining. In kind it is functional, cell-based. Particulars: Mus musculus. In a few lines: as §2
The test system of assay [14] is MEF. Nature of the assay: Induction of apoptosis in Bad-deficient MEF assessed as appearance of fragmented nuclei and cell membrane blebbing at 15 uM after 24 hrs by DAPI staining. The class given is functional, cell-based. The note with it: Mus musculus. In a few lines: as §2
Assay [15] concerns MEF. Kind of assay: Induction of apoptosis in Bak-deficient MEF assessed as appearance of fragmented nuclei and cell membrane blebbing at 15 uM after 24 hrs by DAPI staining. The class given is functional, cell-based. Particulars: Mus musculus. In a few lines:
as §2

For assay [16], the system named is MEF. Nature of the assay: Induction of apoptosis in Bid-deficient MEF assessed as appearance of fragmented nuclei and cell membrane blebbing at 15 uM after 24 hrs by DAPI staining. In kind it is functional, cell-based. The note with it: Mus musculus. In a few lines: as §2
The subject of assay [17] is MEF. Kind of assay: Induction of apoptosis in Bax-deficient MEF assessed as appearance of fragmented nuclei and cell membrane blebbing at 15 uM after 24 hrs by DAPI staining. In kind it is functional, cell-based. The note with it: Mus musculus. In a few lines: as §2
Assay [18] deals with Lewis lung carcinoma cell line. Kind of assay: Antitumor activity against mouse LLC cells allografted in C57BL/6 mouse assessed as tumor growth inhibition at 60 mg/kg, ip administerd for 14 days measured on day 15 relative to control. Particulars: read-out: TGI.

Active and inactive are the calls of the source. The rule behind the calls is not given here.

Broadly, the Ki is a dissociation constant, usually derived from enzyme kinetics or from competition with a known ligand. The term EC50 denotes the concentration needed to bring the measured effect to its halfway point.

Apoptosis regulator Bcl-2, sequence (P10415 whole entry, the tested form may be a part): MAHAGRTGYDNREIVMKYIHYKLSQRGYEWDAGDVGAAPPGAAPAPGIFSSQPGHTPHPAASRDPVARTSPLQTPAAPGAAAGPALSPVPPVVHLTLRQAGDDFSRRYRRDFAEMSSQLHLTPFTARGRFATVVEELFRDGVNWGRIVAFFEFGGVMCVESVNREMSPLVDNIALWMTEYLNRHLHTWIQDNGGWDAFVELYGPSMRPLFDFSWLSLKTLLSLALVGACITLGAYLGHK
Bcl-2-like protein 1, sequence (Q07817 whole entry): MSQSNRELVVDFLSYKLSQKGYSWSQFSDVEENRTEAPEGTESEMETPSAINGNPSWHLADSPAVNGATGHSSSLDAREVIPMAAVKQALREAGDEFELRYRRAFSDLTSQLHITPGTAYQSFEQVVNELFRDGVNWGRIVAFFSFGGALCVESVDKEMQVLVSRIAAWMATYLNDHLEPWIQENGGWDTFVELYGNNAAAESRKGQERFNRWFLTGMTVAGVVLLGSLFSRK

As to `CCOc1ccccc1N/N=C1\C(=O)N(c2cc(O)cc(-c3cccs3)c2)N=C1C`, the Ki in [1] and in assay [3] was more than 100 µM in each case. The outcome in assay [2] and in [4] was inactive.
Regarding `COc1cccc2c1C(=O)c1c(O)c3c(c(O)c1C2=O)C[C@@](O)(C(=O)CO)C[C@@H]3O[C@H]1C[C@H](N)[C@H](O)[C@H](C)O1` [DOXORUBICIN], in [5], the inhibition in vivo at 1.25 mg/kg amounted to 40%.
Regarding `CCOc1ccccc1N/N=C1/C(=O)N(c2nc(-c3ccccc3)cs2)N=C1C`, the EC50 was 6 µM in assay [6]; 4 µM in assay [7]; more than 50 µM in assay [8]; more than 50 µM in assay [9]; 3.2 µM in assay [10]; 7.7 µM in assay [11]. Further, the concentration giving a half-maximal response (EC50) in [12] came to 3.5 µM. Also, the Ki in [1] is more than 100 µM; in assay [3] it was 3 µM.
Take `CC1=NN(c2nc(-c3ccccc3)cs2)C(=O)/C1=C/c1ccc(-c2ccccc2)cc1`: the result in assay [13], in assay [2], in assay [14], in [15], in assay [16] and in assay [17] was Active. Also, the Ki in assay [1] came to 3.1 µM; in [3], 1.6 µM. For the same molecule, the result in [4] was inactive.
For the molecule `O=P1(N(CCCl)CCCl)NCCCO1` (configuration not stated) [CYCLOPHOSPHAMIDE ANHYDROUS], the inhibition in vivo at 60 mg/kg in assay [18] was 40%.
`CCOc1ccccc1CC(=O)C1C(=O)N(c2nc(-c3ccccc3)cs2)N=C1C` (configuration not stated): the Ki in [1] and in assay [3] was more than 100 µM in each case. The result in [2] and in assay [4] was inactive.
For `CCOc1ccccc1C(=O)C(=O)C1C(=O)N(c2nc(-c3ccccc3)cs2)N=C1C` (configuration not stated), the Ki in [1] and in assay [3] was more than 100 µM throughout. For the same molecule, the outcome in [2] and in assay [4] was inactive.
With `CC1=NN(c2nc(-c3ccccc3)cs2)C(=O)/C1=C/c1ccccc1`, the result in [13], in [2], in assay [14], in assay [15], in assay [16] and in assay [17] was Active. Besides, the results for the Ki in assay [1] and in assay [3] were 2.4 µM and 1.9 µM, respectively. The outcome in assay [4] was inactive.
On to `CCOc1ccccc1N/N=C1\C(=O)N(c2cc(O)cc(-c3ccccc3)c2)N=C1C`, for which the result in assay [13], in [2], in assay [14], in assay [15] and in [16] was Active. Moreover, the inhibition constant (Ki) in assay [1] and in assay [3] was more than 100 µM in each case. In addition, the result in [17] and in assay [4] was inactive.
As to `CC1=NN(c2nc(-c3ccccc3)cs2)C(=O)/C1=C/C(c1ccccc1)c1ccccc1`, the outcome in assay [13], in assay [2], in assay [14], in [15], in [16] and in [17] was Active. The results for the Ki in assay [1] and in assay [3] were more than 100 µM and 1.6 µM, respectively. Besides, the result in [4] was inactive.
With `CCOc1ccccc1N/N=C1\C(=O)N(c2cc(O)cc(-c3cccc(N)c3)c2)N=C1C`, the outcome in assay [13], in assay [2], in [14], in [15], in assay [16] and in assay [17] was Active. In addition, the inhibition constant Ki in assay [1] and in [3] was more than 100 µM throughout. Moreover, the outcome in assay [4] was inactive.
On to `CCOc1ccccc1N/N=C1\C(=O)N(c2cc(O)cc(-c3ccc(C(C)C)cc3)c2)N=C1C`, for which the outcome in assay [13], in assay [2], in [14], in [15], in [16] and in assay [17] was Active. Besides, the inhibition constant (Ki) in assay [1] turned out to be 15.5 µM; in [3], 1.9 µM. For the same molecule, the outcome in assay [4] was inactive.
Regarding `CC1=NN(c2nc(-c3ccccc3)cs2)C(=O)/C1=C/c1ccc2ccccc2c1`, the result in [13], in [2], in [14], in assay [15], in [16] and in assay [17] was Active. The Ki in assay [1] is 3.4 µM; in assay [3] it was 2 µM. Also, in assay [4], the outcome was inactive.
For the molecule `CC1=NN(c2cc(O)cc(-c3ccc(N(C)C)cc3)c2)C(=O)/C1=N\Nc1ccc2ccccc2c1`, the result in assay [13], in assay [2], in assay [14], in assay [15] and in assay [16] was Active. For the same molecule, the results for the Ki in [1] and in assay [3] were 3.4 µM and 33.9 µM, respectively. The outcome in assay [17] and in [4] was inactive.
For `CCOc1ccccc1N/N=C1\C(=O)N(c2cccc(-c3ccc(N(C)C)cc3)c2)N=C1C`, the result in assay [13], in assay [2], in [14], in assay [15], in assay [16] and in assay [17] was Active. The inhibition constant Ki in assay [1] is more than 100 µM; in assay [3], 4.2 µM. Besides, the outcome in [4] was inactive.
`CC1=NN(c2nc(-c3ccccc3)cs2)C(=O)/C1=C/c1ncc[nH]1`: the result in assay [13], in [2], in [14], in assay [15], in [16] and in [17] was Active. Also, the Ki stood at 6.8 µM in assay [1] and 2 µM in [3]. In addition, in assay [4], the result was inactive.
Regarding `CCOc1ccccc1N/N=C1\C(=O)N(c2cc(O)cc(-c3ccncc3)c2)N=C1C`, the outcome in assay [13], in assay [2], in assay [14], in assay [15] and in [16] was Active. Further, the inhibitory constant (Ki) in assay [1] is 30.9 µM; in assay [3], more than 100 µM. For the same molecule, the outcome in [17] and in assay [4] was inactive.

(Values after ChEMBL document CHEMBL3414479, “Structure-based lead optimization and biological evaluation of BAX direct activators as novel potential anticancer agents” (J Med Chem, 2015).)
